According to ChEMBL document CHEMBL2010753, “Free radical scavenging and antiproliferative properties of Biginelli adducts” (2012):
Values after ≈ are worked out from the molar mass of the structure shown. Active and inactive are the calls of the source. The rule behind the calls is not given here.

Legend:
Format in all cases: functional
[1] = Antioxidant activity assessed as scavenging of DPPH at 160 uM after 30 mins by spectrophotometry
U-251 = test: Growth inhibition of human U251 cells after 48 hrs by sulforhodamine B assay; details: U-251, 48 h
OVCAR-3 = test: Growth inhibition of human OVCAR3 cells after 48 hrs by sulforhodamine B assay; details: OVCAR-3, 48 h
[2] = Growth inhibition of human NCI-ADR-RES cells after 48 hrs by sulforhodamine B assay
PC-3 = test: Growth inhibition of human PC3 cells after 48 hrs by sulforhodamine B assay; details: PC-3, 48 h
786-0 = test: Growth inhibition of human 786-0 cells after 48 hrs by sulforhodamine B assay; details: 786-0, 48 h
HT-29 = test: Growth inhibition of human HT-29 cells after 48 hrs by sulforhodamine B assay; details: HT-29, 48 h
NCI-H460 = test: Growth inhibition of human NCI-H460 cells after 48 hrs by sulforhodamine B assay; details: NCI-H460, 48 h
[3] = Antioxidant activity assessed as scavenging of superoxide anions after 10 mins by spectrophotometry
How it was run: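 Superoxide generated photochemically in 50 mM phosphate buffer pH 7.8 with 13 mM L-methionine, 75 μM nitroblue tetrazolium, 100 μM EDTA, 2 μM riboflavin. Compound at 0–200 μM (12.5–200 μM tested), fluorescent light 10 min at 25 °C; dark-kept mixtures as controls; read at 575 nm. Triplicates in three independent experiments.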

[4] = Antioxidant activity assessed as scavenging of DPPH at 34.4 uM up to 10 mins by spectrophotometry
How it was run: (§1)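 Kinetic run: reaction medium with 10 nmol DPPH radicals in ethanol and compound at the stated concentration, DPPH scavenging followed over time up to 10 min. Three independent experiments, each in triplicate.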

[5] = Antioxidant activity assessed as concentration required to scavenge 50% superoxide anions after 10 mins by spectrophotometry
[6] = Antioxidant activity assessed as concentration required for 50% DPPH scavenging activity after 30 mins by spectrophotometry relative to monastrol
[7] = Antioxidant activity assessed as scavenging of DPPH at 24.2 uM up to 10 mins by spectrophotometry; how it was run: as §1
[8] = Antioxidant activity assessed as concentration required for 50% DPPH scavenging activity after 30 mins by spectrophotometry
[9] = Antioxidant activity assessed as scavenging of DPPH at 29.7 uM up to 10 mins by spectrophotometry; how it was run: as §1

Structure (SMILES) | Activity [1] | GI50 (U-251) [µg/mL] | GI50 (OVCAR-3) [µg/mL] | GI50 [2] [µg/mL] | GI50 (PC-3) [µg/mL] | GI50 (786-0) [µg/mL] | GI50 (HT-29) [µg/mL] | GI50 (NCI-H460) [µg/mL] | Activity [3] | Activity [4] | Activity [5] [µM] | fold change (FC) [6] | Activity [7] [pmol] | IC50 [8] [µM] | Activity [9] [pmol]
CCOC(=O)C1=C(C)NC(=O)NC1c1cccc(O)c1 (stereo unspecified) | inactive | 5.1 (≈ 18.5 µM) | 6 (≈ 21.7 µM) | 11.7 (≈ 42.3 µM) | 34.7 (≈ 126 µM) | 26.3 (≈ 95.2 µM) | 27.1 (≈ 98.1 µM) | 42 (≈ 152 µM) | – | – | – | – | – | – | –
CCOC(=O)C1=C(C)NC(=O)NC1c1ccc(F)cc1 (stereo unspecified) | inactive | 23.5 (≈ 84.4 µM) | 27.1 (≈ 97.4 µM) | 3.6 (≈ 12.9 µM) | 3.1 (≈ 11.1 µM) | 24.7 (≈ 88.8 µM) | 25.3 (≈ 90.9 µM) | 28.1 (≈ 101 µM) | – | – | – | – | – | – | –
CCOC(=O)C1=C(C)NC(=S)NC1c1ccc(OC)cc1 (stereo unspecified) | inactive | 29 (≈ 94.7 µM) | 0.99 (≈ 3.23 µM) | 3.2 (≈ 10.4 µM) | 5.5 (≈ 18 µM) | 25.9 (≈ 84.5 µM) | 30.6 (≈ 99.9 µM) | 31.4 (≈ 102 µM) | – | – | – | – | – | – | –
Oc1ccc(/C=C/c2cc(O)cc(O)c2)cc1 | Active | – | – | – | – | – | – | – | Dose-dependent effect | Active | 121 | – | – | – | –
CCOC(=O)C1=C(C)NC(=O)NC1c1ccc2c(c1)OCO2 (stereo unspecified) | inactive | 34.9 (≈ 115 µM) | 32.4 (≈ 106 µM) | 15.5 (≈ 50.9 µM) | 83.1 (≈ 273 µM) | 26.3 (≈ 86.4 µM) | 29.9 (≈ 98.3 µM) | 48.9 (≈ 161 µM) | – | – | – | – | – | – | –
CCOC(=O)C1=C(C)NC(=S)NC1c1cc(OC)c(O)c(OC)c1 (stereo unspecified) | Active | 0.77 (≈ 2.18 µM) | 1.9 (≈ 5.39 µM) | 25 (≈ 70.9 µM) | 19 (≈ 53.9 µM) | 13.4 (≈ 38 µM) | 28.2 (≈ 80 µM) | 65.6 (≈ 186 µM) | – | – | 78 | 37 | 370 | 24.2 | –
CCOC(=O)C1=C(C)NC(=O)NC1c1ccc(OC)cc1 (stereo unspecified) | inactive | 11.6 (≈ 40 µM) | 8 (≈ 27.6 µM) | 5.7 (≈ 19.6 µM) | 26.5 (≈ 91.3 µM) | 24.8 (≈ 85.4 µM) | 28.3 (≈ 97.5 µM) | > 250 | – | – | – | – | – | – | –
CCOC(=O)C1=C(C)NC(=S)NC1c1ccc(SC)cc1 (stereo unspecified) | inactive | 6 (≈ 18.6 µM) | 8.5 (≈ 26.4 µM) | 35.7 (≈ 111 µM) | 23.6 (≈ 73.2 µM) | 5.3 (≈ 16.4 µM) | 17.2 (≈ 53.3 µM) | 21.6 (≈ 67 µM) | – | – | – | – | – | – | –
CCOC(=O)C1=C(C)NC(=O)NC1c1ccc(SC)cc1 (stereo unspecified) | inactive | 8 (≈ 26.1 µM) | 10 (≈ 32.6 µM) | 2.7 (≈ 8.81 µM) | 9.5 (≈ 31 µM) | 2.5 (≈ 8.16 µM) | 10.2 (≈ 33.3 µM) | 3.6 (≈ 11.7 µM) | – | – | – | – | – | – | –
CCOC(=O)C1=C(C)NC(=O)NC1c1ccc(O)cc1 (stereo unspecified) | inactive | 4.2 (≈ 15.2 µM) | 27.3 (≈ 98.8 µM) | 3.2 (≈ 11.6 µM) | 136 (≈ 492 µM) | 25.8 (≈ 93.4 µM) | 28.7 (≈ 104 µM) | 40.6 (≈ 147 µM) | – | – | – | – | – | – | –
COc1cccc2c1C(=O)c1c(O)c3c(c(O)c1C2=O)C[C@@](O)(C(=O)CO)C[C@@H]3O[C@H]1C[C@H](N)[C@H](O)[C@H](C)O1 [DOXORUBICIN] | – | 0.068 (≈ 0.125 µM) | 0.27 (≈ 0.497 µM) | 0.14 (≈ 0.258 µM) | 0.24 (≈ 0.442 µM) | 0.18 (≈ 0.331 µM) | 0.27 (≈ 0.497 µM) | < 0.025 | – | – | – | – | – | – | –
CCCC1NC(=S)NC(C)=C1C(=O)OCC (stereo unspecified) | inactive | 29.2 (≈ 120 µM) | 38.1 (≈ 157 µM) | 40.3 (≈ 166 µM) | 42.4 (≈ 175 µM) | 27.7 (≈ 114 µM) | 50.4 (≈ 208 µM) | 22.5 (≈ 92.8 µM) | – | – | – | – | – | – | –
CCOC(=O)C1=C(C)NC(=S)NC1c1ccc(O)c(O)c1 (stereo unspecified) | Active | 26.5 (≈ 85.9 µM) | 25 (≈ 81.1 µM) | 24.3 (≈ 78.8 µM) | 25 (≈ 81.1 µM) | 28.3 (≈ 91.8 µM) | 22.7 (≈ 73.6 µM) | 31.7 (≈ 103 µM) | – | – | – | 37 | – | 29.7 | 413
